Results pooled from the literature.
Lines come from different studies, so protocols differ.
Enoyl-[acyl-carrier-protein] reductase [NADPH] FabI: Enoyl-[acyl-carrier-protein] reductase [NADPH] FabI (Staphylococcus aureus, UniProt Q6GI75)
BCL2L2: Bcl-2-like protein 2 (BCL2L2, Homo sapiens, UniProt Q92843)
FOLH1: Glutamate carboxypeptidase 2 (FOLH1, Homo sapiens, UniProt Q04609)
CYP1A1: Cytochrome P450 1A1 (CYP1A1, Homo sapiens, UniProt P04798)

SMILES | target | test | conditions | Ki
CCc1cc(O)c(Oc2ccccc2)cc1F | Enoyl-[acyl-carrier-protein] reductase [NADPH] FabI | enzyme activity, inhibitor | – | 0.09 nM
CC[C@H](C)[C@H](NC(=O)[C@H](CCCCN)NC(=O)[C@H](CCCNC(=N)N)NC(=O)[C@H](CC(C)C)NC(=O)[C@H](CCC(N)=O)NC(=O)[C@H](C)NC(=O)[C@H](C)NC(=O)[C@H](Cc1ccccc1)NC(=O)[C@H](CCC(=O)O)NC(=O)[C@@H]1CCCN1C(=O)[C@@H]1CCCN1C(=O)[C@H](CC(C)C)NC(=O)[C@H](CCC(=O)O)NC(=O)[C@H](C)NC(C)=O)C(=O)NCC(=O)N[C@@H](CC(=O)O)C(=O)N[C@@H](CCCCN)C(=O)N[C@H](C(=O)N[C@@H](Cc1ccc(O)cc1)C(=O)N[C@@H](CS)C(N)=O)C(C)C | BCL2L2 | ligand displacement, FP | – | ~14000 nM
CCc1cc(O)c(Oc2cccnc2F)cc1F | Enoyl-[acyl-carrier-protein] reductase [NADPH] FabI | enzyme activity, inhibitor | – | 0.35 nM
NCCCC[C@H](NC(=O)[C@@H]1CCCN1C(=O)[C@@H]1CSSC[C@H](N)C(=O)N[C@@H](Cc2ccc(O)cc2)C(=O)N[C@@H](Cc2ccccc2)C(=O)N[C@@H](CCC(N)=O)C(=O)N[C@@H](CC(N)=O)C(=O)N1)C(=O)NCC(N)=O | Vasopressin V1a receptor (AVPR1A, Homo sapiens, UniProt P37288) | ligand displacement, radioligand | cell membranes | 1.8 nM
O=C(O)CCC(NC(=O)NC(CCCCNC(=O)CCCCCCC(=O)NC(CCCCNC(=O)CN1CCN(CC(=O)O)CCN(CC(=O)O)CCN(CC(=O)O)CC1)C(=O)OCc1ccccc1)C(=O)O)C(=O)O (stereo not drawn) | FOLH1 | enzyme activity, inhibitor, fluorescence | – | 2.9 nM
CC[C@H](C)[C@H](NC(=O)[C@H](CCC(=O)O)NC(=O)[C@H](CC(=O)O)NC(=O)CNC(=O)[C@H](CC(C)C)NC(=O)[C@H](CCCNC(=N)N)NC(=O)[C@H](CCCNC(=N)N)NC(=O)[C@H](CC(C)C)NC(=O)CNC(=O)[C@H](CCC(N)=O)NC(=O)[C@@H](NC(=O)[C@H](CCSC)NC(=O)[C@H](Cc1c[nH]c2ccccc12)NC(=O)[C@@H](NC(=O)[C@H](CCC(=O)O)NC(=O)[C@@H]1CCCN1C(=O)[C@H](CCCNC(=N)N)NC(C)=O)[C@@H](C)CC)[C@@H](C)O)C(=O)N[C@@H](CC(N)=O)C(=O)N[C@@H](C)C(=O)N[C@@H](Cc1ccc(O)cc1)C(=O)N[C@@H](Cc1ccc(O)cc1)C(=O)N[C@@H](C)C(=O)N[C@@H](CCCNC(=N)N)C(N)=O | BCL2L2 | ligand displacement, FP | – | 1500 nM
C#Cc1ccc2c(=O)cc(-c3ccccc3)oc2c1 | CYP1A1 | enzyme activity, inhibitor, fluorescence | 6 min, pH 7.6 | 24 nM
CC[C@H](C)[C@H](NC(=O)[C@H](CCC(=O)O)NC(=O)[C@H](CC(=O)O)NC(=O)CNC(=O)[C@H](CC(C)C)NC(=O)[C@H](CCCNC(=N)N)NC(=O)[C@H](CCC(N)=O)NC(=O)[C@H](CC(C)C)NC(=O)[C@H](CO)NC(=O)[C@H](CCC(N)=O)NC(=O)[C@@H](NC(=O)[C@H](CC(C)C)NC(=O)[C@H](Cc1c[nH]c2ccccc12)NC(=O)[C@@H](NC(=O)[C@H](CCC(=O)O)NC(=O)[C@@H]1CCCN1C(=O)[C@H](CCCNC(=N)N)NC(C)=O)[C@@H](C)CC)[C@@H](C)O)C(=O)N[C@@H](CC(N)=O)C(=O)N[C@@H](C)C(=O)N[C@@H](Cc1ccc(O)cc1)C(=O)N[C@@H](Cc1ccc(O)cc1)C(=O)N[C@@H](C)C(=O)N[C@@H](CCCNC(=N)N)C(N)=O | BCL2L2 | ligand displacement, FP | – | 360 nM
CC(C)=CCc1c(O)cc(O)c2c1O[C@H](c1ccc(O)cc1)CC2=O | CYP1A1 | enzyme activity, inhibitor, fluorescence | 15 min, pH 7.4 | 200 nM
O=C(O)CCC(NC(=O)NC(CCCCNC(=O)CCCCCCC(=O)NCCCCC(NC(=O)C(Cc1ccccc1)NC(=O)C(Cc1ccccc1)NC(=O)CN1CCN(CC(=O)O)CCN(CC(=O)O)CCN(CC(=O)O)CC1)C(=O)O)C(=O)O)C(=O)O (stereo not drawn) | FOLH1 | enzyme activity, inhibitor, fluorescence | – | 1.23 nM
O=c1cc(-c2ccccc2)oc2c1ccc1ccccc12 | CYP1A1 | enzyme activity, inhibitor, fluorescence | 6 min, pH 7.6 | 43 nM
COc1cc(O)c(CC=C(C)C)c2c1C(=O)CC(c1ccc(O)cc1)O2 (stereo not drawn) | CYP1A1 | enzyme activity, inhibitor, fluorescence | 15 min, pH 7.4 | 1600 nM
